For test [1], the target named is Kappa-type opioid receptor (Cavia porcellus) (UniProt P41144). The test can be described thus: Antagonistic activity against Opioid receptor kappa 1 in guinea pig ileum assay. In kind it is functional, tissue-based. Put shortly:
(§1)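 Electrically stimulated guinea pig ileum. Antagonist present at 100 nM during a 30 min incubation. Agonists were morphine (mu) and ethylketazocine (kappa). Antagonism was expressed as IC50 ratio: agonist IC50 with antagonist divided by control IC50.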

In test [2] the test system is Mus musculus. The test can be described thus: Tested in vivo for antagonistic activity against antinociceptive effect of icv-administered DSLET in mice at 1.5 hr. In kind it is functional. In short, it runs like this: (§2)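 Mice were pretreated icv with antagonist at 5 nmol. Antinociception from icv DPDPE (delta1) or DSLET (delta2) was measured 1.5 or 24 h later. ED50 ratio is pretreated ED50 over control ED50. Selectivity is the DSLET ED50 ratio divided by the DPDPE ED50 ratio.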

In test [3] the test system is Mus musculus. The test can be described thus: Tested in vivo for antagonistic activity against antinociceptive effect of icv-administered DPDPE in mice at 24 hr. In kind it is functional. Put shortly: as §2
The test system of test [4] is Mus musculus. Briefly: Tested in vivo for antagonistic activity against antinociceptive effect of icv-administered DPDPE in mice at 1.5 hr. In kind it is functional. Put shortly: as §2
Test [5] deals with T1, Opioid receptors; delta & kappa (Homo sapiens) (UniProt P41145+P41143). Briefly: Selectivity ratio as the ratio of IC50 ratio of delta receptor to that of kappa receptor. The format is functional. Put shortly:
(§3)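 Each selectivity value is the delta IC50 ratio from mouse vas deferens (DADLE, 100 nM antagonist, 30 min) divided by the kappa (ethylketazocine) or mu (morphine) IC50 ratio from guinea pig ileum. A value of 1 was used wherever an IC50 ratio was below 1.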

Test [6] has as its target Delta-type opioid receptor (Homo sapiens) (UniProt P41143). Briefly: Selectivity ratio as ratio of ED50 value against delta-2 receptor to that delta-1 receptor after 1.5 administration. The format is functional, organism-based. In short, it runs like this:
as §2

In test [7] the target is Mu-type opioid receptor (Cavia porcellus) (UniProt P97266). The test can be described thus: Antagonistic activity against Opioid receptor mu 1 in guinea pig ileum assay. The format is functional, tissue-based. Put shortly: as §1
Test [8] has as its target Delta-type opioid receptor (Homo sapiens) (UniProt P41143). The test can be described thus: Selectivity ratio as ratio of ED50 value against delta-2 receptor to that delta-1 receptor after hours of administration,. In kind it is functional, organism-based. In short, it runs like this: as §2
In test [9] the target is T1, Opioid receptors; delta & kappa (Homo sapiens). Briefly: Selectivity ratio as ratio of Ki value towards kappa receptor to that of delta-1 receptor. In kind it is protein assay.
Another test deals with Mu-type opioid receptor (Cavia porcellus, UniProt P97266). The test can be described thus: Tested for binding affinity against mu opioid receptor using [3H]DAMGO as a radioligand in the guinea pig brain membranes. In kind it is cell membranes. Put shortly:
(§4)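 Radioligand competition in guinea pig brain membranes. Kappa sites were labelled with [3H]U69593 and mu sites with [3H]DAMGO. Delta1 sites used [3H]DPDPE and delta2 sites used [3H]DSLET, both in the presence of 100 nM unlabelled DAMGO. Results are reported as Ki.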

Test [10] addresses Delta-type opioid receptor (Mus musculus) (UniProt P32300). The test can be described thus: Antagonistic activity against opioid delta receptor in mouse vas deferens after 10 minutes. Preparation was washed (5x) with buffer after incubation with antagonist. In kind it is functional, tissue-based. Put shortly:
(§5)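 Electrically stimulated mouse vas deferens with DADLE as the delta agonist. Antagonist at 100 nM was incubated for the stated time (10, 30 or 60 min). The preparation was then washed 5 times with buffer before agonist IC50 was measured. Result is the IC50 ratio, agonist IC50 with antagonist over control IC50.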

The target is the same in test [11]. The test can be described thus: Antagonistic activity against opioid delta receptor in mouse vas deferens after 30 min incubation. Preparation was washed (5x) with buffer after incubation with antagonist. In kind it is functional, tissue-based. Put shortly:
as §5

Test [12] relates to Mus musculus. Briefly: Tested in vivo for antagonistic activity against antinociceptive effect of icv-administered DSLET in mice at 24 hr. The format is functional. In short, it runs like this:
as §2

The target of test [13] is Kappa-type opioid receptor (Cavia porcellus, UniProt P41144). Briefly: Tested for binding affinity against Opioid receptor kappa 1 using [3H]U-69593 as a radioligand in the guinea pig brain membranes. In kind it is cell membranes. Put shortly: as §4
Test [14] addresses Delta-type opioid receptor (Mus musculus) (UniProt P32300). Briefly: Antagonistic activity against opioid delta receptor in mouse vas deferens after 30 min. IC50 ratio determined without washing (prewash). In kind it is functional. In short, it runs like this:
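Electrically stimulated mouse vas deferens with DADLE as the delta agonist. Antagonist at 100 nM was incubated for 30 min. Agonist IC50 was measured directly without washing. Result is the IC50 ratio versus control agonist IC50.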

Test [15] addresses T2, Opioid receptors; mu & delta (Homo sapiens) (UniProt P41143+P35372). Briefly: Selectivity ratio as the ratio of IC50 ratio of delta receptor to that of mu receptor. The format is functional. In short, it runs like this:
as §3

The target in test [16] is T2, Opioid receptors; mu & delta (Homo sapiens). The test can be described thus: Selectivity ratio as ratio of Ki value towards mu receptor to that of delta-1 receptor. In kind it is protein assay.
The target in test [17] is Delta-type opioid receptor (Mus musculus) (UniProt P32300). The test can be described thus: Tested […] for antagonistic activity against opioid delta receptor in mice at incubation time of 60 minutes. Preparation was washed (5x) with buffer after incubation with antagonist. In kind it is functional.

The values below come from ChEMBL document CHEMBL1128299, “Electrophilic N-benzylnaltrindoles as delta opioid receptor-selective antagonists” (J Med Chem, 1995).

Kappa-type opioid receptor (Cavia porcellus), sequence (P41144 whole entry): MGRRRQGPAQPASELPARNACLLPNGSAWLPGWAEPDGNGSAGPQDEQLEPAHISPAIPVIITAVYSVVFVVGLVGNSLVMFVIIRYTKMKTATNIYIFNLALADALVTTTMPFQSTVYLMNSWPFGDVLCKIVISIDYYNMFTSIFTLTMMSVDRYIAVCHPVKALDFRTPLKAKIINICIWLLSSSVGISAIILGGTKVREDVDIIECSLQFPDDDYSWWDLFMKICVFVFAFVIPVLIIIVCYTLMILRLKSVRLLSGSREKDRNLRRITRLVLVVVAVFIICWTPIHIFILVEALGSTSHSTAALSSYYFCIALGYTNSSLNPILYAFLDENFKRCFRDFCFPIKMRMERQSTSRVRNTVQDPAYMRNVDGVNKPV
Kappa-type opioid receptor, sequence (P41144 whole entry): as above
Delta-type opioid receptor (Mus musculus), sequence (P32300 whole entry): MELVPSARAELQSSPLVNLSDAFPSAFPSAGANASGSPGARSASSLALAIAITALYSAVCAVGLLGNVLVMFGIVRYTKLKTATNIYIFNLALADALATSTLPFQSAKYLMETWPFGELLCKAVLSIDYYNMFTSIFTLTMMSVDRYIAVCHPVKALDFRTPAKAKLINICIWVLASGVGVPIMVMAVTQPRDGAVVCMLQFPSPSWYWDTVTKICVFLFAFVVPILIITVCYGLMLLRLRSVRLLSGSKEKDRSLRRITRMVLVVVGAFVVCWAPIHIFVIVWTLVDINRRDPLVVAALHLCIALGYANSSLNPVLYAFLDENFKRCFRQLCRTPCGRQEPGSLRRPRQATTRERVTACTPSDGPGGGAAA
T2 sequence (P35372 whole entry, looked up): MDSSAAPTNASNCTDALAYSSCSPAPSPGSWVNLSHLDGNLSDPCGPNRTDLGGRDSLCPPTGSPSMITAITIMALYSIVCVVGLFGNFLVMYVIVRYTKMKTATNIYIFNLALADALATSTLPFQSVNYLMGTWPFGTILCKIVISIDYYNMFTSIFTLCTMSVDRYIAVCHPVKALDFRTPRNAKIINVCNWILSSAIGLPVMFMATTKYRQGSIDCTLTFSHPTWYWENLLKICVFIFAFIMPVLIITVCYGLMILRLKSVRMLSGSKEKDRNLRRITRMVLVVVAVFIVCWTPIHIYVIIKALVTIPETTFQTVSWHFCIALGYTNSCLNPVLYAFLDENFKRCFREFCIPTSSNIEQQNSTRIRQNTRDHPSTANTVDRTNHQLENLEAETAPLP
T2 sequence (P41143 whole entry, looked up): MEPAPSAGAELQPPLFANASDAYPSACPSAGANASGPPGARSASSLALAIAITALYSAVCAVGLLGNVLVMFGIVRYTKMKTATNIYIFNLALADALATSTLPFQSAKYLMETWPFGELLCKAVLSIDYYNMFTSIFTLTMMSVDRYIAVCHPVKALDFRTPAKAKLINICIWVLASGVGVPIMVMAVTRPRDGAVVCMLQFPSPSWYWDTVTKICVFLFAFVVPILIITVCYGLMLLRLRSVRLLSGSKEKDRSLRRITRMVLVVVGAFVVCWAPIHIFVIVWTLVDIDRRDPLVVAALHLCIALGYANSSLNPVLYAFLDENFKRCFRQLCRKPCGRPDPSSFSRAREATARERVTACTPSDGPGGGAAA
Mu-type opioid receptor, sequence (P97266 whole entry): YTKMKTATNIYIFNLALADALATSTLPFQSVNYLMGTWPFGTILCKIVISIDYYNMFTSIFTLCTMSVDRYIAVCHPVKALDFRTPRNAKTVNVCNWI
Mu-type opioid receptor (Cavia porcellus), sequence (P97266 whole entry): as above
Delta-type opioid receptor (Homo sapiens), sequence (P41143 whole entry): as the sequence (P41143 whole entry, looked up) above
T1 sequence (P41143 whole entry, looked up): as above
T1 sequence (P41145 whole entry, looked up): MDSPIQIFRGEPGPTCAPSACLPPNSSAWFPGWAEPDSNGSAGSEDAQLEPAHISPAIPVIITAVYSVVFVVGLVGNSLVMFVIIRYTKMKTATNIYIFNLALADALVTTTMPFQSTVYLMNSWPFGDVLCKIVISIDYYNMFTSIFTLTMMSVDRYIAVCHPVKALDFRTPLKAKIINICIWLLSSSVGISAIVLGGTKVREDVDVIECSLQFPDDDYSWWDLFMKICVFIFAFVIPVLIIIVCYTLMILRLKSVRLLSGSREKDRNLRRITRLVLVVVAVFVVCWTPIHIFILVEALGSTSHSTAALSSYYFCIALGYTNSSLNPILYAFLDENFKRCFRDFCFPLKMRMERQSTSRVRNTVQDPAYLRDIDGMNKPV

By Ki is commonly meant the dissociation constant of the complex between target and ligand, obtained from inhibition or displacement. A lower Ki goes with tighter binding. As to `O=C(CBr)Nc1cccc(Cn2c3c(c4ccccc42)C[C@@]2(O)C4Cc5ccc(O)c6c5C2(CCN4CC2CC2)[C@H]3O6)c1` (some centres not stated), the IC50 ratio amounted to 0.9 in [1]; 3.8 in [7]; 44 in test [10]; 51 in test [11]; 511 in [14]. Further, the ED50 ratio in the test with Mus musculus [2] worked out at 2.4; with Mus musculus [3], 2.8; with Mus musculus [4], 1; in the test with Mus musculus [12] it was 6.9. The Selectivity is 511 in [5]; 2.4 in test [6]; 2.5 in test [8]; 463 in [9]; 135 in test [15]; 805 in [16]. In addition, the Ki came out at 15.3 nM at Mu-type opioid receptor and 8.8 nM in test [13].

Regarding `Oc1ccc2c3c1O[C@H]1c4c(c5ccccc5n4Cc4cccc(N=C=S)c4)C[C@@]4(O)C(C2)N(CC2CC2)CCC314` (some centres not stated), the IC50 ratio was 1.2 in test [1] and 0.8 in test [7]. Besides, the ED50 ratio in the test with Mus musculus [2] is 1.9; in the test with Mus musculus [3], 3.5; with Mus musculus [4], 1.1; in the test with Mus musculus [12] it was 4.1. The Selectivity amounted to 1.7 in [6], 1.2 in test [8], 5 in [9] and 16 in test [16]. Moreover, the Ki is 66.2 nM on Mu-type opioid receptor and 104 nM in test [13].

`O=C(CBr)Nc1ccc(Cn2c3c(c4ccccc42)C[C@@]2(O)C4Cc5ccc(O)c6c5C2(CCN4CC2CC2)[C@H]3O6)cc1` (some centres not stated): the IC50 ratio worked out at 0.9 in [1]; 0.7 in test [7]; 3.6 in test [10]; 12 in test [11]; 30 in test [14]; 1.4 in [17]. Besides, the Selectivity in [5] and in test [15] was 30 in each case.

For the compound `Oc1ccc2c3c1O[C@H]1c4c(c5ccccc5n4Cc4ccccc4N=C=S)C[C@@]4(O)C(C2)N(CC2CC2)CCC314` (some centres not stated), the IC50 ratio in [1] is 1.3; in [7] it was 0.6; in test [10] it was 23; in test [11] it was 39; in [14] it was 57; in test [17], 216. The ED50 ratio with Mus musculus [2] came out at 1.4; with Mus musculus [3], 19.4; in the test on Mus musculus [4], 1.1; in the test on Mus musculus [12], 8.8. The Selectivity in test [5] was 45; in test [6], 1.3; in test [8], 0.5; in test [9] it was 308; in [15], 57; in test [16], 76. The inhibition constant (Ki) on Mu-type opioid receptor was 151 nM; in [13] it was 615 nM.

On to `Oc1ccc2c3c1O[C@H]1c4c(c5ccccc5n4Cc4ccccc4)C[C@@]4(O)C(C2)N(CC2CC2)CCC314` (some centres not stated), for which the values for the IC50 ratio in [1], in [7] and in test [14] were 0.4, 1.6 and 208, respectively. Further, the ED50 ratio with Mus musculus [2] was found to be 3.2; with Mus musculus [3], 1.5; in the test on Mus musculus [4] it was 1; with Mus musculus [12], 11.1. The Selectivity in [5] is 208; in [6] it was 3.2; in test [8], 7.4; in test [15], 131.

For the compound `CC(=O)Nc1ccccc1Cn1c2c(c3ccccc31)C[C@@]1(O)C3Cc4ccc(O)c5c4C1(CCN3CC1CC1)[C@H]2O5` (some centres not stated), the IC50 ratio in test [1] turned out to be 1.3; in test [7], 1.9; in test [11], 10; in test [14], 54. For the same compound, the values for the Selectivity in test [5] and in test [15] were 42 and 29, respectively.

Take `CC(=O)Nc1ccc(Cn2c3c(c4ccccc42)C[C@@]2(O)C4Cc5ccc(O)c6c5C2(CCN4CC2CC2)[C@H]3O6)cc1` (some centres not stated): the IC50 ratio in [1] is 0.2; in test [7], 0.9; in test [10], 1.6; in test [11], 3.1; in test [14], 31; in [17], 7.1. For the same compound, the Selectivity in [5] and in [15] was 31 in each case.

With `O=C(CBr)Nc1ccccc1Cn1c2c(c3ccccc31)C[C@@]1(O)C3Cc4ccc(O)c5c4C1(CCN3CC1CC1)[C@H]2O5` (some centres not stated), the IC50 ratio was found to be 1.1 in test [1], 1.7 in test [7], 13 in [11] and 35 in test [14]. For the same compound, the Selectivity worked out at 33 in [5] and 21 in test [15].

Regarding `Oc1ccc2c3c1O[C@H]1c4c(c5ccccc5n4Cc4ccc(N=C=S)cc4)C[C@@]4(O)C(C2)N(CC2CC2)CCC314` (some centres not stated), the IC50 ratio in test [1] was determined as 0.6; in test [7], 1.3; in test [10] it was 6.7; in test [11] it was 20; in test [14], 18. The ED50 ratio in the test with Mus musculus [2] is on record as 3.8; with Mus musculus [3], 2.5; in the test on Mus musculus [4] it was 1.1; with Mus musculus [12], 4.2. In addition, the Selectivity in [5] was 18; in [6] it was 3.5; in [8] it was 1.7; in [9], 46; in test [15], 25; in test [16], 55. For the same compound, the Ki at Mu-type opioid receptor worked out at 289 nM; in test [13] it was 245 nM.

Regarding `O=C(CI)Nc1ccccc1Cn1c2c(c3ccccc31)C[C@@]1(O)C3Cc4ccc(O)c5c4C1(CCN3CC1CC1)[C@H]2O5` (some centres not stated), the IC50 ratio in [1] came to 0.5; in [7] it was 0.7; in test [10] it was 51.2; in test [11], 25.5; in test [14], 50.7. Also, the Selectivity in test [5] and in test [15] was 51 each time.

With `CC(=O)Nc1cccc(Cn2c3c(c4ccccc42)C[C@@]2(O)C4Cc5ccc(O)c6c5C2(CCN4CC2CC2)[C@H]3O6)c1` (some centres not stated), the IC50 ratio in [1] stood at 0.9; in test [7] it was 5.3; in test [10], 16; in [11], 18; in [14] it was 33. For the same compound, the Selectivity in test [5] and in [15] was 31 in each case.
